Data reported in ChEMBL document CHEMBL1134340, “GnRH antagonists: a new generation of long acting analogues incorporating p-ureido-phenylalanines at positions 5 and 6” (J Med Chem, 2001).
Values after ≈ are worked out from the molar mass of the structure shown. *1 amine or outer side, *2 acyl side, *3 side chain or, on linkers, in order; H or OH if unused. Where a SMILES comes first, the peptide text is derived from it. [ ]: non-standard residue; d: D form. Phe(4-NH(5-NH2triazol-3-yl)) = Nc1nc(Nc2ccc(C[C@H](N)C(=O)O)cc2)n[nH]1; X1 = Nc1nc(Nc2ccc(C[C@@H](N[*:1])C(=O)[*:2])cc2)n[nH]1; d(hArg(Et2)) = CCN=C(NCC)NCCCC[C@@H](N)C(=O)O; hArg(Et2) = CCN=C(NCC)NCCCC[C@H](N)C(=O)O; dPhe(4-Cl) = N[C@H](Cc1ccc(Cl)cc1)C(=O)O; d2Nal = N[C@H](Cc1ccc2ccccc2c1)C(=O)O; Lys(iPr) = CC(C)NCCCC[C@H](N)C(=O)O; dCit = NC(=O)NCCC[C@@H](N)C(=O)O; d3Pal = N[C@H](Cc1cccnc1)C(=O)O

Tests used:
Rattus norvegicus [1] = organism: Rattus norvegicus; test: Compound was tested for inhibition of Leutenizing hormone release at 48 hours (intermediate duration) in castrated male rat assay; type: functional
Method in brief: (§1)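 Male Sprague-Dawley rats (180-200 g), castrated under ether 10 days earlier, 5 per group. 50 µg/rat given sc in 100 µL 40 mM phosphate buffer with 0.1% BSA and 0.6% DMSO; acyline run as internal standard. Tail blood taken predose and at 24, 48, 72, 96 (sometimes 120) h; plasma LH by RIA. Duration classed by >80% LH inhibition at each time.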

Rattus norvegicus [2] = organism: Rattus norvegicus; test: Effective dose for histamine release was determined; type: functional
Method in brief: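 ED50 for histamine release calculated from % release values across concentrations in rat peritoneal mast cell assay (2 min, 37 °C, o-phthalaldehyde fluorometric read-out, corrected for vehicle release).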

Rattus norvegicus [3] = organism: Rattus norvegicus; test: Compound was tested for histamine release at a concentration of 30 ug/mL; type: functional
Method in brief: (§2)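 Sprague-Dawley rat peritoneal mast cells, Percoll-purified, in heparinized balanced salt solution with albumin, pH 7.2. Cells exposed to compound or vehicle for 2 min at 37 °C. Supernatant histamine measured spectrofluorometrically after o-phthalaldehyde derivatization; pellets lysed for retained histamine. Reported as % of total histamine released, corrected for spontaneous release in vehicle.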

Rattus norvegicus [4] = organism: Rattus norvegicus; test: Compound was tested for histamine release at a concentration of 100 ug/mL; type: functional; method in brief: as §2
Rattus norvegicus [5] = organism: Rattus norvegicus; test: Compound was tested for histamine release at a concentration of 10 ug/mL; type: functional; method in brief: as §2
Rattus norvegicus [6] = organism: Rattus norvegicus; test: Compound was tested for inhibition of Leutenizing hormone release at 72 hours (long duration) in castrated male rat assay; type: functional; design: concentration or dose not given beside the values; method in brief: as §1
Rattus norvegicus [7] = organism: Rattus norvegicus; test: Compound was tested for histamine release at a concentration of 3 ug/mL; type: functional; method in brief: as §2
[8] = target: T1, Gonadotropin-releasing hormone receptor (Homo sapiens, UniProt P30968); test: Competitive antagonism of GnRH-induced response in the reporter gene assay; type: functional; details: read-out: pA2 (converted)
T1 sequence (P30968 whole entry): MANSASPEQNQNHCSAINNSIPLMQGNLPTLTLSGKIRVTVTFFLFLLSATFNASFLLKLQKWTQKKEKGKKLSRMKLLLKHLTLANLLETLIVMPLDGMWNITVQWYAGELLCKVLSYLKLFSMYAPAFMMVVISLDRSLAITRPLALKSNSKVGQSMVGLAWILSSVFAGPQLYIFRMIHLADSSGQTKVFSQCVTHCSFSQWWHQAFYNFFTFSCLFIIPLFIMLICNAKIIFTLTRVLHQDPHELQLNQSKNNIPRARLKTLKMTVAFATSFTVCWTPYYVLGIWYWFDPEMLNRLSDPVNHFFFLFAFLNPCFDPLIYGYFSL
Method in brief: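 Same HEK293 human GnRH receptor luciferase reporter cells. Seven-point GnRH curve (10 µM to 10 pM final) run in duplicate without or with four to five increasing compound concentrations (10 min preincubation, 37 °C), then 5 h and luminescence. GnRH EC50 at each level by four-parameter logistic fit, giving pA2; mean of two determinations in duplicate.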

[9] = target: T1, Gonadotropin-releasing hormone receptor; test: Antagonism of human GnHR receptor, determined in a reporter gene assay in HEK293 cells; type: functional, cell-based
Method in brief: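 HEK293 cells stably expressing cloned human GnRH receptor plus luciferase reporter under LH alpha subunit promoter, plated 24 h before assay. Compound in 1% DMSO added 10 min at 37 °C, then GnRH at 3 nM final; 5 h incubation, luciferase luminescence read. Six concentrations in duplicate; blank-subtracted cps as % of GnRH control; mean of two determinations.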

Rattus norvegicus [10] = organism: Rattus norvegicus; test: Compound was tested for histamine release at a concentration of 1 ug/mL; type: functional; method in brief: as §2
Rattus norvegicus [11] = organism: Rattus norvegicus; test: Compound was tested for inhibition of Leutenizing hormone release at 24 hours (very short duration) in castrated male rat assay; NI means no inhibition at 24 hr; type: functional, organism-based; method in brief: as §1
Rattus norvegicus [12] = organism: Rattus norvegicus; test: Compound was tested for histamine release at a concentration of 150 ug/mL; type: functional; method in brief: as §2

CC(=O)N[C@H](Cc1ccc2ccccc2c1)C(=O)N[C@H](Cc1ccc(Cl)cc1)C(=O)N[C@H](Cc1cccnc1)C(=O)N[C@@H](CO)C(=O)N[C@@H](Cc1ccc(NC(=O)[C@H]2CC(=O)NC(=O)N2)cc1)C(=O)N[C@H](Cc1ccc(CNC(N)=O)cc1)C(=O)N[C@@H](CC(C)C)C(=O)N[C@@H](CCCCNC(C)C)C(=O)N1CCC[C@H]1C(=O)N[C@H](C)C(N)=O
Inhibition (Rattus norvegicus [1]): >80%

CC(=O)O.CC(=O)O.CC/N=C(\NCC)NCCCC[C@H](NC(=O)[C@H](CC(C)C)NC(=O)[C@@H](CCCCN/C(=N/CC)NCC)NC(=O)[C@H](Cc1ccc(O)cc1)NC(=O)[C@H](CO)NC(=O)[C@@H](Cc1cccnc1)NC(=O)[C@@H](Cc1ccc(Cl)cc1)NC(=O)[C@@H](Cc1ccc2ccccc2c1)NC(C)=O)C(=O)N1CCC[C@H]1C(=O)N[C@H](C)C(N)=O [GANIRELIX ACETATE] (Ac-[d2Nal][dPhe(4-Cl)][d3Pal]SY[d(hArg(Et2))]L[hArg(Et2)]P[dA]-NH2)
ED50 (Rattus norvegicus [2]): 11 µg/mL
HR (Rattus norvegicus [3]): 57%
Inhibition (Rattus norvegicus [1]): >80%
HR (Rattus norvegicus [4]): 62%
HR (Rattus norvegicus [5]): 30%

CC(=O)N[C@H](Cc1ccc2ccccc2c1)C(=O)N[C@H](Cc1ccc(Cl)cc1)C(=O)N[C@H](Cc1cccnc1)C(=O)N[C@@H](CO)C(=O)N[C@@H](Cc1ccc(O)cc1)C(=O)N[C@H](CCCNC(N)=O)C(=O)N[C@@H](CC(C)C)C(=O)N[C@@H](CCCNC(=N)N)C(=O)N1CCC[C@H]1C(=O)N[C@H](C)C(N)=O [CETRORELIX] (Ac-[d2Nal][dPhe(4-Cl)][d3Pal]SY[dCit]LRP[dA]-NH2)
ED50 (Rattus norvegicus [2]): 1.3 µg/mL (≈ 0.908 µM)
Inhibition (Rattus norvegicus [6]): >80%
HR (Rattus norvegicus [7]): 5%
Kb [8]: 1.26 nM
IC50 [9]: 4.2 nM
HR (Rattus norvegicus [10]): 34%
HR (Rattus norvegicus [5]): 64%

CC(=O)Nc1ccc(C[C@@H](NC(=O)[C@H](CNC(=O)[C@@H]2CC(=O)NC(=O)N2)NC(=O)[C@H](CO)NC(=O)[C@@H](Cc2cccnc2)NC(=O)[C@@H](Cc2ccc(Cl)cc2)NC(=O)[C@@H](Cc2ccc3ccccc3c2)NC(C)=O)C(=O)N[C@@H](CC(C)C)C(=O)N[C@@H](CCCCNC(C)C)C(=O)N2CCC[C@H]2C(=O)N[C@H](C)C(N)=O)cc1
NI (Rattus norvegicus [11]): no inhibition at 24 hr
HR (Rattus norvegicus [12]): 96%

CC(=O)Nc1ccc(C[C@@H](NC(=O)[C@@H](NC(=O)[C@H](CO)NC(=O)[C@@H](Cc2cccnc2)NC(=O)[C@@H](Cc2ccc(Cl)cc2)NC(=O)[C@@H](Cc2ccc3ccccc3c2)NC(C)=O)N(C)C(N)=O)C(=O)N[C@@H](CC(C)C)C(=O)N[C@@H](CCCCNC(C)C)C(=O)N2CCC[C@H]2C(=O)N[C@H](C)C(N)=O)cc1
NI (Rattus norvegicus [11]): no inhibition at 24 hr

CC(=O)N[C@H](Cc1ccc2ccccc2c1)C(=O)N[C@H](Cc1ccc(Cl)cc1)C(=O)N[C@H](Cc1cccnc1)C(=O)N[C@@H](CO)C(=O)N[C@@H](CCCCNC(=O)[C@H]1CC(=O)NC(=O)N1)C(=O)N[C@H](CCCCNC(=O)[C@@H]1CC(=O)NC(=O)N1)C(=O)N[C@@H](CC(C)C)C(=O)N[C@@H](CCCCNC(C)C)C(=O)N1CCC[C@H]1C(=O)N[C@H](C)C(N)=O
NI (Rattus norvegicus [11]): no inhibition at 24 hr

CC(=O)N[C@H](Cc1ccc2ccccc2c1)C(=O)N[C@H](Cc1ccc(Cl)cc1)C(=O)N[C@H](Cc1cccnc1)C(=O)N[C@@H](CO)C(=O)N[C@@H](Cc1ccc(Nc2n[nH]c(N)n2)cc1)C(=O)N[C@H](Cc1ccc(Nc2n[nH]c(N)n2)cc1)C(=O)N[C@@H](CC(C)C)C(=O)N[C@@H](CCCCNC(C)C)C(=O)N1CCC[C@H]1C(=O)N[C@H](C)C(N)=O.CC(=O)O [PRAZARELIX ACETATE] (Ac-[d2Nal][dPhe(4-Cl)][d3Pal]S[Phe(4-NH(5-NH2triazol-3-yl))][X1]L[Lys(iPr)]P[dA]-NH2)
ED50 (Rattus norvegicus [2]): 19 µg/mL
Inhibition (Rattus norvegicus [6]): >80%
HR (Rattus norvegicus [3]): 70%
Kb [8]: 1.58 nM
IC50 [9]: 6.9 nM
HR (Rattus norvegicus [4]): 93%
HR (Rattus norvegicus [5]): 17%
